A value given as a limit tells only on which side of the number the result lay.

Experiment [1] deals with AMP-activated protein kinase, AMPK (Homo sapiens) (UniProt P54646+O43741+P54619+Q9UGJ0+Q9Y478+Q13131+Q9UGI9). Nature of the experiment: Inhibition of AMPK (unknown origin) at 250 nM by radioactive filter-binding assay. The experiment is classed as protein-complex assay. The method in brief: (§1)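 Panel profiling of one compound against 50 kinases, carried out in duplicate at the International Centre for Protein Kinase Profiling. Radioactive filter-binding format.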

For experiment [2], the target named is Proto-oncogene tyrosine-protein kinase Src (Homo sapiens) (UniProt P12931). Nature of the experiment: Inhibition of SRC (unknown origin) at 250 nM by radioactive filter-binding assay. In outline:
as §1

The target in experiment [3] is Serine/threonine-protein kinase Sgk1 (Homo sapiens) (UniProt O00141). In words: Inhibition of SGK1 (unknown origin) at 250 nM by radioactive filter-binding assay. In outline:
as §1

Experiment [4] has as its target Mitogen-activated protein kinase kinase kinase 7 (Homo sapiens) (UniProt O43318). In words: Inhibition of TAK1 (unknown origin) at 250 nM by radioactive filter-binding assay. The method in brief:
as §1

For experiment [5], the target named is Serine/threonine-protein kinase PAK 4 (Homo sapiens) (UniProt O96013). Nature of the experiment: Inhibition of PAK4 (unknown origin) at 250 nM by radioactive filter-binding assay. In outline:
as §1

The target of experiment [6] is T1, 3-phosphoinositide-dependent protein kinase 1 (Homo sapiens, UniProt O15530).
T1 sequence (O15530 whole entry): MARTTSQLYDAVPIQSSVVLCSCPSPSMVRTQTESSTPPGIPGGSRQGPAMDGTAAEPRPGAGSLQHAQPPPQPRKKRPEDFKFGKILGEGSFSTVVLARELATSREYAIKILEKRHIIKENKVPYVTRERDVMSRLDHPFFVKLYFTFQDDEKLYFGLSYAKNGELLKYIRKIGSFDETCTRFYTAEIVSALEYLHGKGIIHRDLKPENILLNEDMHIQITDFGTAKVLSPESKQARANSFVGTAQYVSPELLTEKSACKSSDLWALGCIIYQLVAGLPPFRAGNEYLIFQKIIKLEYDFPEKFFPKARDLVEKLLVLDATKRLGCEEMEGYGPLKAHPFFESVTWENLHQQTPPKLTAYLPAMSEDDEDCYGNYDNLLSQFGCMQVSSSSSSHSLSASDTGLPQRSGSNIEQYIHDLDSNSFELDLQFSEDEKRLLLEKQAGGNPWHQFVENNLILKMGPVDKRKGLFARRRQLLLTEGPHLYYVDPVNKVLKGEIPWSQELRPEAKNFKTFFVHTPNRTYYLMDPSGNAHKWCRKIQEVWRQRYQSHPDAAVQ
Nature of the experiment: Inhibition of recombinant PDK1 (unknown origin) using PDK1tide substrate incubated for 7 mins. The method in brief: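 Recombinant PDK1 at 5 nM with 50 µM synthetic PDK1tide in 50 mM HEPES pH 7.5, 10 mM MgCl2, 1 mg/ml BSA, 0.02% Triton-X and 50 µM DTT. Stopped after 7 min by spotting onto nitrocellulose, washed three times in 1% phosphoric acid and phosphorimaged. IC50 from curve fitting; duplicate.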

For experiment [7], the target named is Mitogen-activated protein kinase kinase kinase 11 (Homo sapiens) (UniProt Q16584). In words: Inhibition of MLK3 (unknown origin) at 250 nM by radioactive filter-binding assay. The method in brief:
as §1

The next experiment is filed under the species Homo sapiens. In words: Inhibition of Aurora (unknown origin) at 250 nM by radioactive filter-binding assay. In outline: as §1
The target of experiment [8] is T2, Serine/threonine-protein kinase ULK2 (Homo sapiens, UniProt Q8IYT8).
T2 sequence (Q8IYT8 whole entry): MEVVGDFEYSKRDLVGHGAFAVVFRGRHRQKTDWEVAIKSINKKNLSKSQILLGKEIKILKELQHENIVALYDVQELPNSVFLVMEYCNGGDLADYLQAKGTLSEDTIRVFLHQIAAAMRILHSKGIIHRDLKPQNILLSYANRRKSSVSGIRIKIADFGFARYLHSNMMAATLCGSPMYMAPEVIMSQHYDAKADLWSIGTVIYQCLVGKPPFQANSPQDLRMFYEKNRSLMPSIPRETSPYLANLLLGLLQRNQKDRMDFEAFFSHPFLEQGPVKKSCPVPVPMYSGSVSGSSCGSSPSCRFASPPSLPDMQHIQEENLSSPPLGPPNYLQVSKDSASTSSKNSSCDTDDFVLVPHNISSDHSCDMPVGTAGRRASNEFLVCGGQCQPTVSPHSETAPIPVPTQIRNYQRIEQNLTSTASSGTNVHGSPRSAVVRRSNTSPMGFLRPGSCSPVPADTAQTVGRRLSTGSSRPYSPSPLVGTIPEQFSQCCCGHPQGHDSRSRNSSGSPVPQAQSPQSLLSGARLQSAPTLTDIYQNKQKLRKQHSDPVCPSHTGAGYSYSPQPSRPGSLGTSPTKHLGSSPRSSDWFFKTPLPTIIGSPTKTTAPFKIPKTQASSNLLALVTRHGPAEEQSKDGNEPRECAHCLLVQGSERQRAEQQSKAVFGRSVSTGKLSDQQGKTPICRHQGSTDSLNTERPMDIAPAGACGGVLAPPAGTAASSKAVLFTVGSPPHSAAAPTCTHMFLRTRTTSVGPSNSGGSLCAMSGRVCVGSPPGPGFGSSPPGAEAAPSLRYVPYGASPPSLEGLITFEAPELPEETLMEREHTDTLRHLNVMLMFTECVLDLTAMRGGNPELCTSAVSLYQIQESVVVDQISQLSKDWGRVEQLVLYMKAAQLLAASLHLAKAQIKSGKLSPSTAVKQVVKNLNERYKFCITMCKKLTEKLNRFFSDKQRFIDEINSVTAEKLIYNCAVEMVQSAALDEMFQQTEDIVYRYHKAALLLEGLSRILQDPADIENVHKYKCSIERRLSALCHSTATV
Nature of the experiment: Inhibition of SUMO-tagged ULK2 (unknown origin) kinase domain expressed in KRX cells using [32P]-gamma-ATP and myelin basic protein substrate incubated for 7 mins. It counts as single protein. In outline:
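Enzyme at 5 nM with 50 µM cold ATP, 0.05 µCi/µl 32P-γ-ATP and 20 µM myelin basic protein as substrate. Reactions were spotted onto nitrocellulose, washed three times in 1% phosphoric acid, dried and imaged by phosphorimager. IC50 from curve fitting; duplicate.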

Experiment [9] concerns the target MAP/microtubule affinity-regulating kinase 3 (Homo sapiens) (UniProt P27448). Nature of the experiment: Inhibition of MARK3 (unknown origin) at 250 nM by radioactive filter-binding assay. The method in brief:
as §1

The target in experiment [10] is Calcium/calmodulin-dependent protein kinase type 1 (Homo sapiens) (UniProt Q14012). In words: Inhibition of CAMK1 (unknown origin) at 250 nM by radioactive filter-binding assay. The method in brief:
as §1

Experiment [11] deals with Tyrosine-protein kinase SYK (Homo sapiens) (UniProt P43405). In words: Inhibition of SYK (unknown origin) at 250 nM by radioactive filter-binding assay. The method in brief: as §1
Experiment [12] addresses Dual specificity mitogen-activated protein kinase kinase 1 (Homo sapiens) (UniProt Q02750). Nature of the experiment: Inhibition of MKK1 (unknown origin) at 2 uM by radioactive filter-binding assay. The method in brief: as §1
Experiment [13] addresses Ribosomal protein S6 kinase alpha-1 (Homo sapiens) (UniProt Q15418). In words: Inhibition of RSK1 (unknown origin) at 2 uM by radioactive filter-binding assay. The method in brief: as §1
Experiment [14] has as its target Vascular endothelial growth factor receptor (Homo sapiens) (UniProt P17948+P35916+P35968). In words: Inhibition of VEGFR (unknown origin) at 2 uM by radioactive filter-binding assay. It counts as protein assay. In outline: as §1

Chain of Proto-oncogene tyrosine-protein kinase Src (Homo sapiens) (P12931 2-536 limits assumed): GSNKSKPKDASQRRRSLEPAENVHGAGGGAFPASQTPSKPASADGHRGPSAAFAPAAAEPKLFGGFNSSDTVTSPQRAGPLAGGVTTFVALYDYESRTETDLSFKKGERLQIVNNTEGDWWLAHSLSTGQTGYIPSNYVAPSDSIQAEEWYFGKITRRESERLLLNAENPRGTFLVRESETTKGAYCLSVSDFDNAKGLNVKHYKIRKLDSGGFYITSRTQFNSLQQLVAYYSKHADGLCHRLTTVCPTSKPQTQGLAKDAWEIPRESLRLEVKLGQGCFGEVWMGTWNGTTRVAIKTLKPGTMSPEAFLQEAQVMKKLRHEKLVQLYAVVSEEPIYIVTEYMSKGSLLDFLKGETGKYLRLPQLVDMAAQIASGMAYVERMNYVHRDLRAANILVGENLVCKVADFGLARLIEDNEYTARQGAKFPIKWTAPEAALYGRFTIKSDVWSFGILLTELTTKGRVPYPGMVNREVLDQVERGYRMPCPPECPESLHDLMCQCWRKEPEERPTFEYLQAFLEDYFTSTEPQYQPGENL
Chain of MAP/microtubule affinity-regulating kinase 3 (Homo sapiens) (P27448 whole entry, looked up): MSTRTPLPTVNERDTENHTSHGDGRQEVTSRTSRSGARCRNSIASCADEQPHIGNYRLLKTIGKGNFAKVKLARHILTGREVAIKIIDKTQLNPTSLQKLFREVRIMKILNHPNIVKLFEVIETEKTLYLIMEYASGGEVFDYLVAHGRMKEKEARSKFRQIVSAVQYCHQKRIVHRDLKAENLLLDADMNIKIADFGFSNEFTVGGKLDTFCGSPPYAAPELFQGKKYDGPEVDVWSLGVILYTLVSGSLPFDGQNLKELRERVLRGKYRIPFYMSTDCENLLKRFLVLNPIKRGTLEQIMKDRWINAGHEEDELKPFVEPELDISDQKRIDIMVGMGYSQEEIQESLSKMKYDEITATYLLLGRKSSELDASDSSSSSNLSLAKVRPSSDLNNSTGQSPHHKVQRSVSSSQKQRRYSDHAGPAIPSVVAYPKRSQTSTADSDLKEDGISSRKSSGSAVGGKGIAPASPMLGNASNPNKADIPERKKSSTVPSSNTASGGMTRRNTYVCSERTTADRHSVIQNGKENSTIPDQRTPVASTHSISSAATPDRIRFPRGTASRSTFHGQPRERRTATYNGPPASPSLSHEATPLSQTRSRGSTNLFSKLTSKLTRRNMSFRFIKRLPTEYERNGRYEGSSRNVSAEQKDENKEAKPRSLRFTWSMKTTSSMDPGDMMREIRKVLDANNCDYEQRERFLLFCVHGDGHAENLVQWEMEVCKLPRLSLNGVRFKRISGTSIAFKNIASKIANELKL
Chain of Mitogen-activated protein kinase kinase kinase 7 (Homo sapiens) (O43318 whole entry): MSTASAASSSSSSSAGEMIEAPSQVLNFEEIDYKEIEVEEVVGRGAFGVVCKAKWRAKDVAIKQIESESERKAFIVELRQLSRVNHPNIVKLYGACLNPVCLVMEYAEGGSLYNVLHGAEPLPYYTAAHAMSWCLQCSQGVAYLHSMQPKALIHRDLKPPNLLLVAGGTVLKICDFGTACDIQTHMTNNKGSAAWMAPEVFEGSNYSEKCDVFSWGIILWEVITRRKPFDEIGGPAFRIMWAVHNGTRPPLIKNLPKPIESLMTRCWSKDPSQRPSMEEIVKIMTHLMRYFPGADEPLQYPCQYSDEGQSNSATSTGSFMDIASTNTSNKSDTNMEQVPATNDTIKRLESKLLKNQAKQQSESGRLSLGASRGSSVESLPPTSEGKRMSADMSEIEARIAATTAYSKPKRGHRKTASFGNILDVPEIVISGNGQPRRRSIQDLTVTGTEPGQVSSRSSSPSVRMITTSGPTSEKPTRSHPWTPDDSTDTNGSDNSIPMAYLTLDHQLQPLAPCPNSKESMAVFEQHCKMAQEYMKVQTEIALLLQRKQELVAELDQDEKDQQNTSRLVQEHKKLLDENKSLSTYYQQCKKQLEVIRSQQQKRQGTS
Chain of Serine/threonine-protein kinase PAK 4 (Homo sapiens) (O96013 whole entry, looked up): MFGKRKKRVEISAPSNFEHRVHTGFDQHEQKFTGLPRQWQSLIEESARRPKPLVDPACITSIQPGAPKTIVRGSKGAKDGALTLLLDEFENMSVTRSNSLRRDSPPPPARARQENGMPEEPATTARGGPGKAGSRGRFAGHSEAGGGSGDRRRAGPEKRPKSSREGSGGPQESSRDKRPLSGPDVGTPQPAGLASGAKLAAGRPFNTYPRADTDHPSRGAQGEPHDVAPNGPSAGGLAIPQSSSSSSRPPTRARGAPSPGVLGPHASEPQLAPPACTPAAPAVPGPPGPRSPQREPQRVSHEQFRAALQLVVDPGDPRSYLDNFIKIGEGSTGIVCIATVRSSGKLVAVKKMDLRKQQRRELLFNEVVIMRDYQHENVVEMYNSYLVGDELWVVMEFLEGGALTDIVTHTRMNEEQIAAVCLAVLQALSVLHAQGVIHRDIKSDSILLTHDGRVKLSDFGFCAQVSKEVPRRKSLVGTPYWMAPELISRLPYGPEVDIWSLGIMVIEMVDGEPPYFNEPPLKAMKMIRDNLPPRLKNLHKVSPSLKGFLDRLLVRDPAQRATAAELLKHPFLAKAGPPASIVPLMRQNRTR
Chain of Dual specificity mitogen-activated protein kinase kinase 1 (Homo sapiens) (Q02750 whole entry): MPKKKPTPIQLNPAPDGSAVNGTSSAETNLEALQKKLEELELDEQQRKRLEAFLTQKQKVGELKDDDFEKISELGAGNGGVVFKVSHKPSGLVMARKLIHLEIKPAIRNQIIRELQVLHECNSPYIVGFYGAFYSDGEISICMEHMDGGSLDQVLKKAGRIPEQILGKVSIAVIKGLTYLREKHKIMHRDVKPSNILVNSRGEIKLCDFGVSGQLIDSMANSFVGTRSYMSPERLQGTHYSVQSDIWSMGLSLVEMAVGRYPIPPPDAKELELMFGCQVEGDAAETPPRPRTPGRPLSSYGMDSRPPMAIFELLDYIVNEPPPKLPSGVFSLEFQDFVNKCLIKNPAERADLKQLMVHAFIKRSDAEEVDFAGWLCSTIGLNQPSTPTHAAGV
Chain of Ribosomal protein S6 kinase alpha-1 (Homo sapiens) (Q15418 whole entry): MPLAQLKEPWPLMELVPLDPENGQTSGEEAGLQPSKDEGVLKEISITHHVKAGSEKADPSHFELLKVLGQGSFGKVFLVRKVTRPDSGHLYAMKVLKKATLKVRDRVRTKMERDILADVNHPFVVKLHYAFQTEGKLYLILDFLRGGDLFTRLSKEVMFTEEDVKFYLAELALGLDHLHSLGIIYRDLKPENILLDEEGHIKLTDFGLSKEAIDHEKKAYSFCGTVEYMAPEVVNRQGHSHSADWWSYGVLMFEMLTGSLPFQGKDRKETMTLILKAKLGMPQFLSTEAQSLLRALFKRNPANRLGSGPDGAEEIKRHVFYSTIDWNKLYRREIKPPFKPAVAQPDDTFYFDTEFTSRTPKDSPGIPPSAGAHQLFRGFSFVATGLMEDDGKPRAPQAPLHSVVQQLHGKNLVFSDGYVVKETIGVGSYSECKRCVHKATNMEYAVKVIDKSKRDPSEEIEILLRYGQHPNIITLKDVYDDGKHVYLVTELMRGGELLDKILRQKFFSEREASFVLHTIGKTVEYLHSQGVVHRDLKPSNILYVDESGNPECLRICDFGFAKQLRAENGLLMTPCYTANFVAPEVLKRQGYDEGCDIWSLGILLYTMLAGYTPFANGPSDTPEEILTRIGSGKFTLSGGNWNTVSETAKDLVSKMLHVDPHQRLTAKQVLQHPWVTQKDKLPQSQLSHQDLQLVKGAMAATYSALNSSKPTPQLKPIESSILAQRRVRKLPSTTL
Chain of Serine/threonine-protein kinase Sgk1 (Homo sapiens) (O00141 whole entry): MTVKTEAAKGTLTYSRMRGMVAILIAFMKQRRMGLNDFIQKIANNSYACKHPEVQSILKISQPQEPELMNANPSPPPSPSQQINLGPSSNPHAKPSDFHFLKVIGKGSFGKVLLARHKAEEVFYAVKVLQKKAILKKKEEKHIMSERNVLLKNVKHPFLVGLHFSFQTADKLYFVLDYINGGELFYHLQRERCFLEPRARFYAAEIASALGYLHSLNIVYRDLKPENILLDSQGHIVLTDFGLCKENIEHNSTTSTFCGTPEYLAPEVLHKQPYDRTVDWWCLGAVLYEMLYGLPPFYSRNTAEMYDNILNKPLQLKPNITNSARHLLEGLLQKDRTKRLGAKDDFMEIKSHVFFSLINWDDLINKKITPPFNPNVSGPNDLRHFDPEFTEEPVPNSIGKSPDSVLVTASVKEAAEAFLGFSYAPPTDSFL
Chain of Calcium/calmodulin-dependent protein kinase type 1 (Homo sapiens) (Q14012 whole entry, looked up): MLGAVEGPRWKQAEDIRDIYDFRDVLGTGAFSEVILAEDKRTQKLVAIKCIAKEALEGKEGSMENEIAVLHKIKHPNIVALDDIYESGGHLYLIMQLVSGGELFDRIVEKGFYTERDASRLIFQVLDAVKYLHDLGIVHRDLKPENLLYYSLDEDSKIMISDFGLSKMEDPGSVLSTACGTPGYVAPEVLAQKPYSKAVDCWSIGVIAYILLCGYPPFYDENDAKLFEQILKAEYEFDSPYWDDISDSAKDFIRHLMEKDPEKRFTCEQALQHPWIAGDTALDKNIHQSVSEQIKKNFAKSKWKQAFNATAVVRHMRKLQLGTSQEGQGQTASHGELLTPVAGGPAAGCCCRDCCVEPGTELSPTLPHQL

What is called inhibition is the drop in the measured response relative to a control, in per cent. The IC50 is the midpoint of a concentration-inhibition curve. With `c1ccc2c(Nc3cc(C4CCC4)[nH]n3)nc(Nc3ccc4[nH]cnc4c3)nc2c1`, the inhibition in experiment [1], in [2], in [3], in experiment [4], in experiment [5] and in [7] was above 80% each time. Besides, the inhibition (in the experiment filed under Homo sapiens; in [9]; in experiment [10]; in [11]) was above 80% in each case. Moreover, the IC50 in experiment [6] worked out at 420 nM; in experiment [8], 13 nM.

Turning to `NCCCNc1nc(Nc2cccc(NC(=O)N3CCCC3)c2)ncc1I`, the inhibition in [12], in [13] and in experiment [14] was above 80% each time. Moreover, the IC50 in experiment [6] is 710 nM; in experiment [8], 360 nM.
